# Measurements: ChEMBL document CHEMBL1141290, “Lipoxazolidinones A, B, and C: antibacterial 4-oxazolidinones from a marine actinomycete isolated from a Guam marine sediment” (2007)
# Assays:
# Assay type in all cases: functional
# Staphylococcus aureus [1] = experiment: Antimicrobial activity against methicillin-sensitive Staphylococcus aureus ATCC 29213 after 14 to 16 hrs by serial micro-broth dilution method
# Outline: (§1)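 MIC by serial broth microdilution following NCCLS standards, in cation-adjusted Mueller-Hinton broth. Final inoculum ~5 × 10^5 CFU/mL. Plates incubated at 35 °C for 14–16 h without CO2.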
# Staphylococcus aureus [2] = experiment: Antimicrobial activity against methicillin-resistant Staphylococcus aureus ATCC 43300 after 14 to 16 hrs by serial micro-broth dilution method
# Outline: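 Broth microdilution MIC following NCCLS standards, using cation-adjusted Mueller-Hinton broth in ambient air without CO2. The final inoculum was about 5 × 10^5 CFU/mL.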
# Streptococcus pneumoniae [3] = experiment: Antimicrobial activity against penicillin-sensitive Streptococcus pneumoniae ATCC 49619 after 14 to 16 hrs by serial microbroth dilution method
# Outline: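 MIC by NCCLS serial broth microdilution in cation-adjusted Mueller-Hinton broth II with lysed horse blood. Final inoculum ~5 × 10^5 CFU/mL. Incubated at 35 °C for 14–16 h in a CO2 incubator.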
# Enterococcus faecalis = experiment: Antimicrobial activity against vancomycin-sensitive Enterococcus faecalis ATCC 29212 after 14 to 16 hrs by serial microbroth dilution method; outline: as §1
# Haemophilus influenzae [4] = experiment: Antimicrobial activity against Haemophilus influenzae ATCC 49247 after 14 to 16 hrs by serial micro-broth dilution method
# Outline: (§2)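 MIC by serial broth microdilution per NCCLS, in Haemophilus Test Medium. Final inoculum ~5 × 10^5 CFU/mL. Plates incubated at 35 °C for 14–16 h in a CO2 incubator.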
# Haemophilus influenzae [5] = experiment: Antimicrobial activity against Haemophilus influenzae ATCC 49766 after 14 to 16 hrs by serial micro-broth dilution method; outline: as §2
# Escherichia coli = experiment: Antimicrobial activity against Escherichia coli ATCC 25922 after 14 to 16 hrs by serial micro-broth dilution method; outline: as §1
# [6] = tested on: Staphylococcus epidermidis; experiment: Antimicrobial activity against Staphylococcus epidermidis ATCC 700578 after 14 to 16 hrs by serial micro-broth dilution method; outline: as §1
# [7] = tested on: Staphylococcus epidermidis; experiment: Antimicrobial activity against Staphylococcus epidermidis ATCC 700582 after 14 to 16 hrs by serial microbroth dilution method; outline: as §1
# Streptococcus pneumoniae [8] = experiment: Antimicrobial activity against penicillin-resistant Streptococcus pneumoniae ATCC 51915 after 14 to 16 hrs by serial micro-broth dilution method
# Outline: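 Broth microdilution MIC following NCCLS standards, using cation-adjusted Mueller-Hinton broth II with lysed horse blood and incubation in a CO2 incubator. The final inoculum was about 5 × 10^5 CFU/mL.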
Structure (SMILES),MIC (Staphylococcus aureus [1]),MIC (Staphylococcus aureus [2]),MIC (Streptococcus pneumoniae [3]),MIC (Enterococcus faecalis),MIC (Haemophilus influenzae [4]),MIC (Haemophilus influenzae [5]),MIC (Escherichia coli),MIC [6],MIC [7],MIC (Streptococcus pneumoniae [8])
CCCCCCC/C(C)=C/C(=O)CC(=N)OC(CCCC)C(=O)O (stereo not given),24 µg/mL,> 32 µg/mL,> 32 µg/mL,32 µg/mL,> 32 µg/mL,> 32 µg/mL,> 32 µg/mL,,,
CC(=O)NC[C@H]1CN(c2ccc(N3CCOCC3)c(F)c2)C(=O)O1 [LINEZOLID],,1.5 µg/mL,,,12 µg/mL,12 µg/mL,> 32 µg/mL,1 µg/mL,1 µg/mL,
CCCCCC/C(C)=C/C(=O)/C=C1\NC(=O)C(CCCC)O1 (stereo not given) [LIPOXAZOLIDINE C],4 µg/mL,3 µg/mL,10 µg/mL,2 µg/mL,16 µg/mL,5 µg/mL,> 32 µg/mL,,,
CCCCCCC/C(C)=C/C(=O)/C=C1\NC(=O)C(CCCC)O1 (stereo not given) [LIPOXAZOLIDINONE A],0.9 µg/mL,1 µg/mL,2.6 µg/mL,1 µg/mL,12 µg/mL,12 µg/mL,> 32 µg/mL,0.5 µg/mL,0.5 µg/mL,4.7 µg/mL
CCCCCCC/C(C)=C/C(=O)/C=C1\NC(=O)C(CCCCC)O1 (stereo not given) [LIPOXAZOLIDINONE B],6 µg/mL,1.5 µg/mL,8 µg/mL,3 µg/mL,12 µg/mL,16 µg/mL,> 32 µg/mL,1.3 µg/mL,0.8 µg/mL,6 µg/mL
